Laboratory results taken from ChEMBL document CHEMBL1124476, “1-(2-aminoethyl)-6-aryl-4H- [1,2,4]triazolo[4,3-a][1,4]benzodiazepines with diuretic and natriuretic activity” (J Med Chem, 1989).

Columns and labels:
Rattus norvegicus [1] = species: Rattus norvegicus; assay: […]; assay type: ADME, organism-based, Urine; set-up: dose 10 mg/kg, route oral; conditions: in vivo, po, 10 mg/kg
Outline: (§1)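 Male Sprague-Dawley rats, about 160 g, fasted 24 h and water withheld 1 1/2 h beforehand; food and water withheld during the test. Dosing by gavage with 25 mL/kg 0.9% saline containing 0.5% (carboxymethyl)cellulose, agent dissolved or suspended. Three cages of two rats each per dose, held in metabolism cages. Urine collected over 5 h. Volume given in mL, Na+ in mequiv. Significance versus control at P < 0.05.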

Rattus norvegicus [2] = species: Rattus norvegicus; assay: […]; assay type: ADME, organism-based, Urine; set-up: dose 100 mg/kg, route oral; conditions: in vivo, po, 100 mg/kg; outline: as §1
Rattus norvegicus [3] = species: Rattus norvegicus; assay: […]; assay type: ADME, organism-based, Urine; set-up: dose 3 mg/kg, route oral; conditions: in vivo, po, 3 mg/kg; outline: as §1
Rattus norvegicus [4] = species: Rattus norvegicus; assay: […]; assay type: ADME, organism-based, Urine; set-up: dose 0.3 mg/kg, route oral; conditions: in vivo, po, 0.3 mg/kg
Outline: (§2)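 Dose-response test in male Sprague-Dawley rats of about 160 g, fasted 24 h, with water withheld 1½ h before and during the test. Each rat got a single gavage of 25 mL/kg 0.9% saline with 0.5% carboxymethylcellulose carrying the agent (0.3–100 mg/kg range). Rats were housed two per metabolism cage, and urine was collected for 5 h. Mean urine volume (mL) was compared with controls (P < 0.05).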

Rattus norvegicus [5] = species: Rattus norvegicus; assay: […]; assay type: ADME, organism-based, Urine; set-up: dose 1 mg/kg, route oral; conditions: in vivo, po, 1 mg/kg; outline: as §2
Rattus norvegicus [6] = assay: Mean excretion of potassium in conscious rats at a dose of 10 mg/kg given orally; assay type: ADME, organism-based; set-up: dose 10 mg/kg, route oral; conditions: in vivo, po
Outline: (§3)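 Secondary dose-response in male Sprague-Dawley rats (~160 g), fasted and hydrated as in the primary screen. Oral gavage at 0.3-100 mg/kg in 25 mL/kg saline/0.5% CMC, three cages of two rats per dose. Urine collected 5 h; Na, K, Cl, HCO3 measured. Values are mean excretion (mequiv), compared with controls at P < 0.05.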

Rattus norvegicus [7] = assay: Mean excretion of potassium in conscious rats at a dose of 100 mg/kg given orally; assay type: ADME, organism-based; set-up: dose 100 mg/kg, route oral; conditions: in vivo, po; outline: as §3
Rattus norvegicus [8] = assay: Mean excretion of potassium in conscious rats at a dose of 3.0 mg/kg given orally; assay type: ADME, organism-based; set-up: dose 3 mg/kg, route oral; conditions: in vivo, po; outline: as §3
Rattus norvegicus [9] = assay: Mean excretion of potassium in conscious rats at a dose of 30 mg/kg given orally; assay type: ADME, organism-based; set-up: dose 30 mg/kg, route oral; conditions: in vivo, po; outline: as §3
Rattus norvegicus [10] = assay: Mean excretion of sodium in conscious rats at a dose of 0.3 mg/kg given orally; assay type: ADME, organism-based; set-up: dose 0.3 mg/kg, route oral; conditions: in vivo, po; outline: as §1
Rattus norvegicus [11] = assay: Mean excretion of […] in conscious rats at a dose of 1.0 mg/kg given orally; assay type: ADME, organism-based; set-up: dose 1 mg/kg, route oral; conditions: in vivo, po; outline: as §1
Rattus norvegicus [12] = assay: Mean excretion of sodium in conscious rats at a dose of 10 mg/kg given orally; assay type: ADME, organism-based; set-up: dose 10 mg/kg, route oral; conditions: in vivo, po; outline: as §1
Rattus norvegicus [13] = assay: Mean excretion of sodium in conscious rats at a dose of 100 mg/kg given orally; assay type: ADME, organism-based; set-up: dose 100 mg/kg, route oral; conditions: in vivo, po; outline: as §1
Rattus norvegicus [14] = assay: Mean excretion of sodium in conscious rats at a dose of 3.0 mg/kg given orally; assay type: ADME, organism-based; set-up: dose 3 mg/kg, route oral; conditions: in vivo, po; outline: as §1
Rattus norvegicus [15] = assay: Mean excretion of sodium in conscious rats at a dose of 30 mg/kg given orally; assay type: ADME, organism-based; set-up: dose 30 mg/kg, route oral; conditions: in vivo, po; outline: as §1
Rattus norvegicus [16] = assay: Mean excretion of chloride in conscious rats at a dose of 1.0 mg/kg given orally; assay type: ADME, organism-based; set-up: dose 1 mg/kg, route oral; conditions: in vivo, po; outline: as §3
Rattus norvegicus [17] = assay: Mean excretion of chloride in conscious rats at a dose of 10 mg/kg given orally; assay type: ADME, organism-based; set-up: dose 10 mg/kg, route oral; conditions: in vivo, po; outline: as §3
Rattus norvegicus [18] = assay: Mean excretion of chloride in conscious rats at a dose of 100 mg/kg given orally; assay type: ADME, organism-based; set-up: dose 100 mg/kg, route oral; conditions: in vivo, po; outline: as §3
Rattus norvegicus [19] = assay: Mean excretion of chloride in conscious rats at a dose of 30 mg/kg given orally; assay type: ADME, organism-based; set-up: dose 30 mg/kg, route oral; conditions: in vivo, po; outline: as §3
Rattus norvegicus [20] = assay: Mean excretion of chloride in conscious rats at a dose of 3.0 mg/kg given orally; assay type: ADME, organism-based; set-up: dose 3 mg/kg, route oral; conditions: in vivo, po; outline: as §3
Rattus norvegicus [21] = assay: Mean excretion of Cl- in conscious rats at a dose of 0.3 mg/kg given orally; assay type: ADME, organism-based, Urine; set-up: dose 0.3 mg/kg, route oral; conditions: in vivo, po; outline: as §2
Rattus norvegicus [22] = assay: Mean excretion of potassium in conscious rats at a dose of 1.0 mg/kg given orally; assay type: ADME, organism-based; set-up: dose 1 mg/kg, route oral; conditions: in vivo, po; outline: as §3
Rattus norvegicus [23] = assay: Mean excretion of potassium in conscious rats at a dose of 0.3 mg/kg given orally; assay type: ADME, organism-based; set-up: dose 0.3 mg/kg, route oral; conditions: in vivo, po; outline: as §3
[24] = Diuretic activity at 40 mg/kg (screening dose-84.7 umol/kg) in […] in a two stage experiment; T/C1.2 = urine vol of treated rats / urine vol of control rats; assay type: functional
Outline: (§4)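 40 mg/kg given by gavage in 25 mL/kg 0.9% saline with 0.5% (carboxymethyl)cellulose. Four rats per agent, two per metabolism cage; 20 controls; 5 h urine. T/C = treated/control urine volume. Stage-1 T/C of 1.66 or more leads to stage 2; product T/C1·T/C2 of 3.34 or more counts as active.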

[25] = Diuretic activity at 40 mg/kg (screening dose-84.7 umol/kg) in […] in a one stage experiment; T/C = urine vol of treated rats / urine vol of control rats; assay type: functional; outline: as §4
Rattus norvegicus [26] = species: Rattus norvegicus; assay: […]; assay type: ADME, organism-based, Urine; set-up: dose 30 mg/kg, route oral; conditions: in vivo, po, 30 mg/kg; outline: as §1
[27] = Diuretic activity at 40 mg/kg (screening dose-84 umol/kg) in male […] in a two stage experiment; T/C1.2 = urine vol of treated rats / urine vol of control rats; assay type: functional; outline: as §4
[28] = Diuretic activity at 40 mg/kg (screening dose-84 umol/kg) in male […] in a one stage experiment; T/C = urine vol of treated rats / urine vol of control rats; assay type: functional; outline: as §4
[29] = Diuretic activity at 40 mg/kg (screening dose-90.5 umol/kg) in […] in a one stage experiment; T/C = urine vol of treated rats / urine vol of control rats; assay type: functional; outline: as §4
[30] = Diuretic activity at 40 mg/kg (screening dose-90.5 uM/Kg) in […] in a two stage experiment; T/C1.2 = urine vol of treated rats / urine vol of control rats; assay type: functional; outline: as §4

Compound | Mean urine volume (Rattus norvegicus [1]) [mL] | Mean urine volume (Rattus norvegicus [2]) [mL] | Mean urine volume (Rattus norvegicus [3]) [mL] | Mean urine volume (Rattus norvegicus [4]) [mL] | Mean urine volume (Rattus norvegicus [5]) [mL] | Mean excretion of K+ (Rattus norvegicus [6]) [m equiv] | Mean excretion of K+ (Rattus norvegicus [7]) [m equiv] | Mean excretion of K+ (Rattus norvegicus [8]) [m equiv] | Mean excretion of K+ (Rattus norvegicus [9]) [m equiv] | Mean excretion of Na+ (Rattus norvegicus [10]) [m equiv] | Mean excretion of Na+ (Rattus norvegicus [11]) [m equiv] | Mean excretion of Na+ (Rattus norvegicus [12]) [m equiv] | Mean excretion of Na+ (Rattus norvegicus [13]) [m equiv] | Mean excretion of Na+ (Rattus norvegicus [14]) [m equiv] | Mean excretion of Na+ (Rattus norvegicus [15]) [m equiv] | Mean excretion of Cl- (Rattus norvegicus [16]) [m equiv] | Mean excretion of Cl- (Rattus norvegicus [17]) [m equiv] | Mean excretion of Cl- (Rattus norvegicus [18]) [m equiv] | Mean excretion of Cl- (Rattus norvegicus [19]) [m equiv] | Mean excretion of Cl- (Rattus norvegicus [20]) [m equiv] | further results
COc1ccc(C(CN(C)C)c2nnc3n2-c2ccc(Cl)cc2C(c2ccccc2)=NC3)cc1 (stereo not drawn) | 5.74 | 12.25 | 4.98 | 4.13 | 4.81 | 0.19 | 0.26 | 0.23 | 0.18 | 0.67 | 0.66 | 0.93 | 1.91 | 0.68 | 1.58 | 0.71 | 0.93 | 1.65 | 1.55 | 0.75 | Mean excretion of Cl- (Rattus norvegicus [21]): 0.71 m equiv; Mean excretion of K+ (Rattus norvegicus [22]): 0.25 m equiv; Mean excretion of K+ (Rattus norvegicus [23]): 0.23 m equiv; T/C 1.2 [24]: 5.57; T/C 1 [25]: 2.77; Mean urine volume (Rattus norvegicus [26]): 10.47 mL
CN(C)CC(c1ccccc1)c1nnc2n1-c1ccc(Cl)cc1C(c1ccccc1Cl)=NC2 (stereo not drawn) | – | – | – | – | – | – | – | – | – | – | – | – | – | – | – | – | – | – | – | – | T/C 1.2 [27]: 2.66; T/C 1 [28]: 1.87
CN(C)CC(c1ccccc1)c1nnc2n1-c1ccccc1C(c1ccccc1Cl)=NC2 (stereo not drawn) | – | – | – | – | – | – | – | – | – | – | – | – | – | – | – | – | – | – | – | – | T/C 1 [29]: 1.62
COc1cccc(C(CN(C)C)c2nnc3n2-c2ccc(Cl)cc2C(c2ccccc2)=NC3)c1 (stereo not drawn) | 5.99 | 12.03 | 4.29 | 3.37 | 3.74 | 0.17 | 0.3 | 0.17 | 0.24 | 0.52 | 0.64 | 1.13 | 1.76 | 0.79 | 1.99 | 0.72 | 1.11 | 1.8 | 1.99 | 0.78 | Mean excretion of Cl- (Rattus norvegicus [21]): 0.59 m equiv; Mean excretion of K+ (Rattus norvegicus [22]): 0.21 m equiv; Mean excretion of K+ (Rattus norvegicus [23]): 0.22 m equiv; T/C 1.2 [30]: 7.31; T/C 1 [25]: 3.18; Mean urine volume (Rattus norvegicus [26]): 12.21 mL
COc1ccccc1C(CN(C)C)c1nnc2n1-c1ccc(Cl)cc1C(c1ccccc1)=NC2 (stereo not drawn) | 4.92 | 4.56 | 5.38 | 4.8 | 5.08 | 0.22 | 0.26 | 0.24 | 0.23 | 0.63 | 0.6 | 0.72 | 0.6 | 0.68 | 0.61 | 0.69 | 0.71 | 0.69 | 0.76 | 0.8 | Mean excretion of Cl- (Rattus norvegicus [21]): 0.69 m equiv; Mean excretion of K+ (Rattus norvegicus [22]): 0.23 m equiv; Mean excretion of K+ (Rattus norvegicus [23]): 0.17 m equiv; T/C 1.2 [24]: 5.03; T/C 1 [25]: 2.69; Mean urine volume (Rattus norvegicus [26]): 5.19 mL
CN(C)CC(c1cccc(Cl)c1)c1nnc2n1-c1ccc(Cl)cc1C(c1ccccc1)=NC2 (stereo not drawn) | – | – | – | – | – | – | – | – | – | – | – | – | – | – | – | – | – | – | – | – | T/C 1.2 [27]: 3.2; T/C 1 [28]: 1.86
